In ChEMBL document CHEMBL2040727, “Substituted thiazoles VI. Synthesis and antitumor activity of new 2-acetamido- and 2 or 3-propanamido-thiazole analogs” (2012):

Legend:
Type in all cases: functional
NCI-H322M = assay: Growth inhibition of human NCI-H322M cells at 10 uM after 48 hrs by coulter counter analysis; conditions: read-out: GI
In short: (§1)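 Single-dose NCI 60-line panel screen of test compounds. Cells grown in RPMI 1640 with 10% FBS. Compounds dissolved in DMSO, then diluted in phosphate buffer saline (final DMSO below 1%). Wells run in duplicate at 6 × 10⁴ cells/ml. Controls held PBS and DMSO at matching dilutions. Incubation 48 h at 37 °C under humidified 5% CO2. Cells diluted tenfold in saline and counted by Coulter counter. Percent growth inhibition taken from mean-graph of treated-cell growth.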

MOLT-4 = assay: Growth inhibition of human MOLT4 cells at 10 uM after 48 hrs by coulter counter analysis; conditions: MOLT-4, 48 h, read-out: GI; in short: as §1
SK-MEL-5 = assay: Growth inhibition of human SK-MEL-5 cells at 10 uM after 48 hrs by coulter counter analysis; conditions: SK-MEL-5, 48 h, read-out: GI; in short: as §1
EKVX = assay: Growth inhibition of human EKVX cells at 10 uM after 48 hrs by coulter counter analysis; conditions: read-out: GI; in short: as §1
NCI-H522 = assay: Growth inhibition of human NCI-H522 cells at 10 uM after 48 hrs by coulter counter analysis; conditions: NCI-H522, 48 h, read-out: GI; in short: as §1
LOX IMVI = assay: Growth inhibition of human LOXIMVI cells at 10 uM after 48 hrs by coulter counter analysis; conditions: read-out: GI; in short: as §1
HOP-62 = assay: Growth inhibition of human HOP62 cells at 10 uM after 48 hrs by coulter counter analysis; conditions: HOP-62, 48 h, read-out: GI; in short: as §1
[1] = Growth inhibition of human Hs 578T cells at 10 uM after 48 hrs by coulter counter analysis; conditions: read-out: GI; in short: as §1
MCF7 = assay: Growth inhibition of human MCF7 cells at 10 uM after 48 hrs by coulter counter analysis; conditions: MCF7, 48 h, read-out: GI; in short: as §1
HCC 2998 = assay: Growth inhibition of human HCC2998 cells at 10 uM after 48 hrs by coulter counter analysis; conditions: HCC 2998, 48 h, read-out: GI; in short: as §1
K562 = assay: Growth inhibition of human K562 cells at 10 uM after 48 hrs by coulter counter analysis; conditions: K562, 48 h, read-out: GI; in short: as §1
SNB-75 = assay: Growth inhibition of human SNB75 cells at 10 uM after 48 hrs by coulter counter analysis; conditions: SNB-75, 48 h, read-out: GI
In short: (§2)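 Single-dose screen in the NCI 60 cell line panel. Cells grown in RPMI 1640 with 10% FBS. Compounds dissolved in DMSO and diluted in phosphate buffered saline, final DMSO under 1%. Duplicate wells seeded from culture at 6 × 10⁴ cells/ml. Incubated 48 h at 37 °C, humidified, 5% CO2. Cells diluted tenfold in saline and Coulter-counted. Percent growth inhibition computed against PBS/DMSO controls.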

MDA-MB-435 = assay: Growth inhibition of human MDA-MB-435 cells at 10 uM after 48 hrs by coulter counter analysis; conditions: MDA-MB-435, 48 h, read-out: GI; in short: as §1
DU-145 = assay: Growth inhibition of human DU145 cells at 10 uM after 48 hrs by coulter counter analysis; conditions: DU-145, 48 h, read-out: GI; in short: as §1
OVCAR-8 = assay: Growth inhibition of human OVCAR8 cells at 10 uM after 48 hrs by coulter counter analysis; conditions: OVCAR-8, 48 h, read-out: GI; in short: as §1
OVCAR-5 = assay: Growth inhibition of human OVCAR5 cells at 10 uM after 48 hrs by coulter counter analysis; conditions: OVCAR-5, 48 h, read-out: GI; in short: as §1
OVCAR-3 = assay: Growth inhibition of human OVCAR3 cells at 10 uM after 48 hrs by coulter counter analysis; conditions: OVCAR-3, 48 h, read-out: GI; in short: as §1
T47D = assay: Growth inhibition of human T47D cells at 10 uM after 48 hrs by coulter counter analysis; conditions: read-out: GI; in short: as §2
SK-MEL-2 = assay: Growth inhibition of human SK-MEL-2 cells at 10 uM after 48 hrs by coulter counter analysis; conditions: SK-MEL-2, 48 h, read-out: GI; in short: as §1
SF-268 = assay: Growth inhibition of human SF268 cells at 10 uM after 48 hrs by coulter counter analysis; conditions: SF-268, 48 h, read-out: GI; in short: as §1
SW-620 = assay: Growth inhibition of human SW620 cells at 10 uM after 48 hrs by coulter counter analysis; conditions: SW-620, 48 h, read-out: GI; in short: as §2
Malme-3M = assay: Growth inhibition of human MALME-3M cells at 10 uM after 48 hrs by coulter counter analysis; conditions: read-out: GI; in short: as §1
ACHN = assay: Growth inhibition of human ACHN cells at 10 uM after 48 hrs by coulter counter analysis; conditions: read-out: GI; in short: as §1
786-0 = assay: Growth inhibition of human 786-0 cells at 10 uM after 48 hrs by coulter counter analysis; conditions: 786-0, 48 h, read-out: GI; in short: as §1
IGROV-1 = assay: Growth inhibition of human IGROV1 cells at 10 uM after 48 hrs by coulter counter analysis; conditions: IGROV-1, 48 h, read-out: GI; in short: as §1
SN12C = assay: Growth inhibition of human SN12C cells at 10 uM after 48 hrs by coulter counter analysis; conditions: read-out: GI; in short: as §1
NCI-H23 = assay: Growth inhibition of human NCI-H23 cells at 10 uM after 48 hrs by coulter counter analysis; conditions: NCI-H23, 48 h, read-out: GI; in short: as §1
CCRF-CEM = assay: Growth inhibition of human CCRF-CEM cells at 10 uM after 48 hrs by coulter counter analysis; conditions: read-out: GI; in short: as §1
SNB-19 = assay: Growth inhibition of human SNB19 cells at 10 uM after 48 hrs by coulter counter analysis; conditions: SNB-19, 48 h, read-out: GI; in short: as §1
UACC-62 = assay: Growth inhibition of human UACC62 cells at 10 uM after 48 hrs by coulter counter analysis; conditions: UACC-62, 48 h, read-out: GI; in short: as §2
HT-29 = assay: Growth inhibition of human HT-29 cells at 10 uM after 48 hrs by coulter counter analysis; conditions: HT-29, 48 h, read-out: GI; in short: as §1
SF-295 = assay: Growth inhibition of human SF295 cells at 10 uM after 48 hrs by coulter counter analysis; conditions: SF-295, 48 h, read-out: GI; in short: as §1
A498 = assay: Growth inhibition of human A498 cells at 10 uM after 48 hrs by coulter counter analysis; conditions: A498, 48 h, read-out: GI; in short: as §1
HOP-92 = assay: Growth inhibition of human HOP92 cells at 10 uM after 48 hrs by coulter counter analysis; conditions: HOP-92, 48 h, read-out: GI; in short: as §1
A549 = assay: Growth inhibition of human A549/ATCC cells at 10 uM after 48 hrs by coulter counter analysis; conditions: A549, 48 h, read-out: GI; in short: as §1
M14 = assay: Growth inhibition of human M14 cells at 10 uM after 48 hrs by coulter counter analysis; conditions: M14, 48 h, read-out: GI; in short: as §1
[2] = Growth inhibition of human NCI-ADR-RES cells at 10 uM after 48 hrs by coulter counter analysis; conditions: read-out: GI; in short: as §1

| Structure (SMILES) | inhibition of growth at 10 µM (NCI-H322M) [%] | inhibition of growth at 10 µM (MOLT-4) [%] | inhibition of growth at 10 µM (SK-MEL-5) [%] | inhibition of growth at 10 µM (EKVX) [%] | inhibition of growth at 10 µM (NCI-H522) [%] | inhibition of growth at 10 µM (LOX IMVI) [%] | inhibition of growth at 10 µM (HOP-62) [%] | inhibition of growth at 10 µM [1] [%] | inhibition of growth at 10 µM (MCF7) [%] | inhibition of growth at 10 µM (HCC 2998) [%] | inhibition of growth at 10 µM (K562) [%] | inhibition of growth at 10 µM (SNB-75) [%] | inhibition of growth at 10 µM (MDA-MB-435) [%] | inhibition of growth at 10 µM (DU-145) [%] | inhibition of growth at 10 µM (OVCAR-8) [%] | inhibition of growth at 10 µM (OVCAR-5) [%] | inhibition of growth at 10 µM (OVCAR-3) [%] | inhibition of growth at 10 µM (T47D) [%] | inhibition of growth at 10 µM (SK-MEL-2) [%] | inhibition of growth at 10 µM (SF-268) [%] | other results |
| --- | --- | --- | --- | --- | --- | --- | --- | --- | --- | --- | --- | --- | --- | --- | --- | --- | --- | --- | --- | --- | --- |
| CN1CCN(CCC(=O)Nc2nc(-c3ccccc3)cs2)CC1 | < 10 | 35.7 | < 10 | < 10 | 16.5 | 11.1 | 14.5 | 10.5 | 11.8 | < 10 | < 10 | 30.5 | < 10 | < 10 | < 10 | < 10 | < 10 | < 10 | < 10 | < 10 | inhibition of growth at 10 µM (SW-620): < 10%; inhibition of growth at 10 µM (Malme-3M): 12.7%; inhibition of growth at 10 µM (ACHN): < 10%; inhibition of growth at 10 µM (786-0): < 10%; inhibition of growth at 10 µM (IGROV-1): 10.6%; inhibition of growth at 10 µM (SN12C): 17.2%; inhibition of growth at 10 µM (NCI-H23): < 10%; inhibition of growth at 10 µM (CCRF-CEM): 14.4%; inhibition of growth at 10 µM (SNB-19): < 10%; inhibition of growth at 10 µM (UACC-62): 11.1%; inhibition of growth at 10 µM (HT-29): < 10%; inhibition of growth at 10 µM (SF-295): < 10%; inhibition of growth at 10 µM (A498): < 10%; inhibition of growth at 10 µM (HOP-92): 24.5%; inhibition of growth at 10 µM (A549): < 10%; inhibition of growth at 10 µM (M14): < 10%; inhibition of growth at 10 µM [2]: 13% |
| O=C(CN1CCN(c2ccccc2)CC1)Nc1nc(-c2ccccc2)cs1 | 11.3 | 31.3 | 31.9 | < 10 | 29.7 | 11.5 | < 10 | < 10 | 19.3 | < 10 | 20 | 29.7 | < 10 | < 10 | < 10 | < 10 | < 10 | 29.7 | 11.6 | < 10 | inhibition of growth at 10 µM (SW-620): < 10%; inhibition of growth at 10 µM (Malme-3M): 23.4%; inhibition of growth at 10 µM (ACHN): 16.2%; inhibition of growth at 10 µM (786-0): < 10%; inhibition of growth at 10 µM (IGROV-1): 26.5%; inhibition of growth at 10 µM (SN12C): 17.3%; inhibition of growth at 10 µM (NCI-H23): 18.6%; inhibition of growth at 10 µM (CCRF-CEM): 22.7%; inhibition of growth at 10 µM (SNB-19): 10.1%; inhibition of growth at 10 µM (UACC-62): 36.6%; inhibition of growth at 10 µM (HT-29): 23.8%; inhibition of growth at 10 µM (SF-295): 15.9%; inhibition of growth at 10 µM (A498): 44.1%; inhibition of growth at 10 µM (HOP-92): 25.6%; inhibition of growth at 10 µM (A549): 17.6%; inhibition of growth at 10 µM (M14): 13.6%; inhibition of growth at 10 µM [2]: 23% |
